# Published values gathered from unrelated publications.
# Lines come from different studies, so protocols differ.
# AMY2: Pancreatic alpha-amylase (AMY2, Sus scrofa, UniProt P00690)
# CDK4 with cyclin D1: Cyclin-dependent kinase 4, with cyclin D1 (CDK4, Homo sapiens, UniProt P11802)
# CDK4 with cyclin D3: Cyclin-dependent kinase 4, with cyclin D3 (CDK4, Homo sapiens, UniProt P11802)
# CHRM2: Muscarinic acetylcholine receptor M2 (CHRM2, Homo sapiens, UniProt P08172)
SMILES,target,read-out,action,technique,setting,IC50 [µM]
O=c1c(O)c(-c2ccc(O)c(O)c2)oc2c(Br)c(O)c(Br)c(O)c12,AMY2,enzyme activity,inhibitor,,,19.9
Cc1cc(O)c(-c2ccc([C@@H](C)CN(C)C)cc2)c2c1[nH]c(=O)c1sccc12,CDK4 with cyclin D1,enzyme activity,inhibitor,,,> 1
CN(C)C(=O)c1cc2cnc(Nc3ccc(-c4cccc5c(=O)cc(N6CCNCC6)oc45)cc3)nc2n1C1CCCC1,CDK4 with cyclin D1,enzyme activity,inhibitor,radiometric,,0.29
C[C@H]1CN(C(=O)CC#N)[C@]12CCN(c1ncnc3[nH]ccc13)C2,"Organic anion transporter 3 (SLC22A8, Homo sapiens, UniProt Q8TCC7)",transporter uptake,inhibitor,,,6.38
CNS(=O)(=O)c1ccc(Nc2ncc(C(F)(F)F)c([C@H]3CC[C@@](C)(O)CC3)n2)c(C)c1,CDK4 with cyclin D3,enzyme activity,inhibitor,radiometric,,3.47
NC/C(=C\F)COc1cccc(Cn2c(=S)[nH]c(=O)c3[nH]cnc32)c1,"Voltage-dependent L-type calcium channel subunit alpha-1C (CACNA1C, Homo sapiens, UniProt Q13936)",ion current,inhibitor,,,> 100
COc1ccc(-c2oc3cc(Nc4ncc5cc(C(=O)N(C)C)n(C6CCCC6)c5n4)ccc3c(=O)c2F)cc1,CDK4 with cyclin D1,enzyme activity,inhibitor,radiometric,,1.07
O=C(CCNC(=O)CNC(=O)CC(c1ccccc1)(c1ccccc1)c1ccccc1)NC[C@H]1CCCN(Cc2ccc(F)cc2)C1,CHRM2,ligand displacement,,radioligand,cell membranes,13.7
CNS(=O)(=O)c1ccc(Nc2ncc(C(F)(F)F)c(N3CCC[C@](C)(O)C3)n2)c(C)c1,CDK4 with cyclin D3,enzyme activity,inhibitor,radiometric,,0.827
O=c1cc(-c2ccc(O)c(O)c2)oc2c(Br)c(O)c(Br)c(O)c12,AMY2,enzyme activity,inhibitor,,,0.99
CN(C)C(=O)c1cc2cnc(Nc3ccc(-c4cccc5c(=O)cc(N6CCOCC6)oc45)cc3)nc2n1C1CCCC1,CDK4 with cyclin D1,enzyme activity,inhibitor,radiometric,,0.226
O=C(CCNC(=O)CNC(=O)CC(c1ccccc1)(c1ccccc1)c1ccccc1)NCC1CCN(Cc2ccc(F)cc2)CC1,CHRM2,ligand displacement,,radioligand,cell membranes,6.4
CN(C)C(=O)c1cc2cnc(Nc3ccc(-c4cccc5c(=O)cc(N6CCOCC6)oc45)cn3)nc2n1C1CCCC1,CDK4 with cyclin D1,enzyme activity,inhibitor,radiometric,,0.46
O=c1c(O)c(-c2ccc(O)cc2)oc2c(Br)c(O)c(Br)c(O)c12,AMY2,enzyme activity,inhibitor,,,3.71
Cc1cc(S(=O)(=O)NCCO[C@H]2CC[C@H](CN3CCC(c4ccn5c(N6CCC(=O)NC6=O)cnc5c4)CC3)CC2)ccc1Nc1ncc2cc(Cl)c(=O)n(C3CCCC3)c2n1,CDK4 with cyclin D3,enzyme activity,inhibitor,radiometric,,0.026
CN(C)C(=O)c1cc2cnc(Nc3cncc(-c4cccc5c(=O)cc(N6CCOCC6)oc45)c3)nc2n1C1CCCC1,CDK4 with cyclin D1,enzyme activity,inhibitor,radiometric,,0.054
CN1CCC(CNc2ccc3ncc(-c4cccc(OC(F)(F)F)c4)n3n2)CC1,CHRM2,cAMP,antagonist,,,5.14
CNS(=O)(=O)c1ccc(Nc2ncc(C(F)(F)F)c(N3CCC(C)(O)CC3)n2)c(C)c1,CDK4 with cyclin D3,enzyme activity,inhibitor,radiometric,,0.201
N=C(N)c1ccc(OCCCCCOc2ccc(C(=N)N)cc2)cc1,"Chymotrypsinogen A (Bos taurus, UniProt P00766)",enzyme activity,inhibitor,absorbance,,> 1750
